Source: ChEMBL document CHEMBL4480397, “Discovery of a Natural-Product-Derived Preclinical Candidate for Once-Weekly Treatment of Type 2 Diabetes” (J Med Chem, 2019)
Active and inactive are the calls of the source. The rule behind the calls is not given here.

How the values were obtained:
[1] = Terminal half life in ICR mouse at 2 mg/kg, po by LC-MS-MS analysis; assay type: ADME, organism-based; details: in vivo, read-out: beta t1/2 (converted)
Procedure, shortened: (§1)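 Male ICR mice (n = 4/group), fasted 2 h, given a single oral dose of 2 mg/kg. Baseline blood was taken into EDTA, then samples at 1, 2, 4, 6, 8, 24, 48, 72, 96 and 120 h. Plasma was kept at -80 °C and concentrations measured by LC/MS/MS. Parameters came from noncompartmental analysis; values are means.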

[2] = Tmax in ICR mouse at 2 mg/kg, po by LC-MS-MS analysis; assay type: ADME, organism-based; details: in vivo; procedure, shortened: as §1
[3] = Cmax in ICR mouse at 2 mg/kg, po by LC-MS-MS analysis; assay type: ADME, organism-based; parameters: dose 2 mg/kg, route oral; details: in vivo; procedure, shortened: as §1
Mus musculus [4] = experiment: Initial plasma concentration in ICR mouse at 2 mg/kg, po by LC-MS-MS analysis; assay type: ADME, organism-based; details: in vivo; procedure, shortened: as §1
[5] = AUCt in ICR mouse at 2 mg/kg, po by LC-MS-MS analysis; assay type: ADME, organism-based; details: in vivo; procedure, shortened: as §1
[6] = AUC (0 to infinity) in ICR mouse at 2 mg/kg, po by LC-MS-MS analysis; assay type: ADME, organism-based; parameters: dose 2 mg/kg, route oral, time infinity; details: in vivo; procedure, shortened: as §1
[7] = MRT (0 to infinity) in ICR mouse at 2 mg/kg, po by LC-MS-MS analysis; assay type: ADME, organism-based; details: in vivo; procedure, shortened: as §1
[8] = Tmax in Sprague-Dawley rat at 2 mg/kg, po by LC-MS-MS analysis; assay type: ADME, organism-based; details: in vivo
Rattus norvegicus = experiment: Initial plasma concentration in Sprague-Dawley rat at 2 mg/kg, po by LC-MS-MS analysis; assay type: ADME, organism-based; details: in vivo
[9] = Cmax in Sprague-Dawley rat at 2 mg/kg, po by LC-MS-MS analysis; assay type: ADME, organism-based; parameters: dose 2 mg/kg, route oral; details: in vivo
[10] = AUCt in Sprague-Dawley rat at 2 mg/kg, po by LC-MS-MS analysis; assay type: ADME, organism-based; details: in vivo
[11] = Terminal half life in Sprague-Dawley rat at 1 mg/kg, iv by LC-MS-MS analysis; assay type: ADME, organism-based; details: in vivo, read-out: beta t1/2 (converted)
[12] = Initial plasma concentration in Sprague-Dawley rat at 1 mg/kg, iv by LC-MS-MS analysis; assay type: ADME, organism-based
[13] = Cmax in Sprague-Dawley rat at 1 mg/kg, iv by LC-MS-MS analysis; assay type: ADME, organism-based; parameters: dose 1 mg/kg, route intravenous; details: in vivo
[14] = AUCt in Sprague-Dawley rat at 1 mg/kg, iv by LC-MS-MS analysis; assay type: ADME, organism-based; details: in vivo
[15] = AUC (0 to infinity) in Sprague-Dawley rat at 1 mg/kg, iv by LC-MS-MS analysis; assay type: ADME, organism-based; parameters: dose 1 mg/kg, route intravenous, time infinity; details: in vivo
[16] = Clearance in Sprague-Dawley rat at 1 mg/kg, iv by LC-MS-MS analysis; assay type: ADME, organism-based; details: in vivo
[17] = MRT (0 to infinity) in Sprague-Dawley rat at 1 mg/kg, iv by LC-MS-MS analysis; assay type: ADME, organism-based; details: in vivo
[18] = Volume of distribution at steady state in Sprague-Dawley rat at 1 mg/kg, iv by LC-MS-MS analysis; assay type: ADME, organism-based; details: in vivo, read-out: Vdss
[19] = Plasma concentration in Sprague-Dawley rat at 2 mg/kg, po by LC-MS-MS analysis; assay type: ADME, organism-based; details: in vivo
[20] = Plasma concentration in Sprague-Dawley rat at 2 mg/kg, po after 24 hrs by LC-MS-MS analysis; assay type: ADME, organism-based; details: in vivo
[21] = Oral bioavailability in Sprague-Dawley rat at 2 mg/kg after 24 hrs by LC-MS-MS analysis; assay type: ADME, organism-based; details: in vivo
Mus musculus [22] = experiment: Anti-diabetic activity in ICR mouse assessed as inhibition of DPP4 in plasma at 3 mg/kg, po administered as single dose using Gly-Pro-AMC as substrate and measured after 7 days post dose by fluorometric assay relative to control; assay type: functional
Procedure, shortened: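 Male ICR mice (n = 10/group), fasted 2 h, given single oral doses of 0.03–3 mg/kg in 0.5% CMC-Na, with pre-dose baseline blood. Blood was drawn at 1–168 h. […] DPP-4 was read continuously for 5 min at 37 °C with 10 µM Gly-Pro-AMC in 100 mM HEPES pH 7.5 containing 0.1 mg/mL BSA (ex 360/em 460 nm). % activity is the treated rate over each animal's own baseline rate.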

Mus musculus [23] = experiment: Anti-diabetic activity in 8 hrs-fasted ICR mouse assessed as reduction in blood glucose AUC (0 to 120 mins)at 0.3 mg/kg, po pretreated for 60 mins followed by glucose challenge and measured after 120 mins post glucose challenge by OGTT relative to control; assay type: functional
Procedure, shortened: (§2)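 Male ICR mice (n = 10/group), fasted 8 h, dosed orally at 0.03, 0.3 or 3 mg/kg in 0.5% CMC-Na 1 h before an oral glucose load of 3 g/kg. Glucometer readings at −60, 0, 15, 30, 60, 90 and 120 min. Glucose AUC0–120 min by the trapezoidal method; one-way ANOVA with Fisher's LSD against vehicle.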

Mus musculus [24] = experiment: Anti-diabetic activity in 8 hrs-fasted ICR mouse assessed as reduction in blood glucose AUC (0 to 120 mins) at 3 mg/kg, po pretre at ed for 60 mins followed by glucose challenge and measured after 120 mins post glucose challenge by OGTT rel at ive to control; assay type: functional; procedure, shortened: as §2
Mus musculus [25] = experiment: Anti-diabetic activity in 8 hrs-fasted ICR mouse assessed as increase in insulin levels at 3 mg/kg, po pretreated for 60 mins followed by glucose challenge by OGTT; assay type: functional, organism-based
Procedure, shortened: (§3)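 Male ICR mice (n = 10/group), fasted 8 h, dosed orally at 0.3, 1 or 3 mg/kg 1 h before oral glucose at 3 g/kg. Blood was collected at 0, 5 and 10 min into tubes with valine pyrrolidide and EDTA. Active GLP-1[7-36 amide] and insulin measured by kit. Two-way ANOVA with Fisher's LSD against vehicle.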

Mus musculus [26] = experiment: Anti-diabetic activity in db/db mouse assessed as reduction in fasting blood glucose at 3 mg/kg, po dosed once weekly for 8 weeks; assay type: functional; parameters: scale not given: the % may be the effect or the level left
Mus musculus [27] = experiment: Anti-diabetic activity in db/db mouse assessed as reduction in fasting blood glucose at 10 mg/kg, po dosed once weekly for 8 weeks; assay type: functional; parameters: scale not given: the % may be the effect or the level left
Mus musculus [28] = experiment: Anti-diabetic activity in db/db mouse assessed as increase in glucose tolerance at 10 mg/kg, po dosed once weekly for 8 weeks by OGTT; assay type: functional, organism-based
Mus musculus [29] = experiment: Anti-diabetic activity in db/db mouse assessed as HbA1c levels at 10 mg/kg, po dosed once weekly for 8 weeks; assay type: functional
[30] = Toxicity in db/db mouse assessed as induction of abnormal weight gain at 3 to 10 mg/kg, po dosed once weekly for 8 weeks; assay type: organism-based; details: in vivo, 1344 h
[31] = molecular target: Voltage-gated inwardly rectifying potassium channel KCNH2 (Homo sapiens, UniProt Q12809); experiment: Inhibition of human ERG by patch clamp assay
[32] = Toxicity in ICR mouse assessed at 300 mg/kg, po administered as single dose; assay type: organism-based; details: in vivo
Procedure, shortened: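 ICR mice given a single oral dose of 300 mg/kg to assess acute toxicity.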

[33] = Toxicity in ICR mouse assessed as effect on clinical signs at 30 mg/kg, po administered once daily for 14 consecutive days; assay type: organism-based; details: in vivo
Procedure, shortened: (§4)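 ICR mice dosed orally at 30 mg/kg once daily for 14 consecutive days. Endpoints were clinical signs, body weight, organ index, blood parameters and serum biochemistry, each compared with a control group.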

[34] = Toxicity in ICR mouse assessed as effect on body weight at 30 mg/kg, po administered once daily for 14 consecutive days; assay type: organism-based; details: in vivo; procedure, shortened: as §4
[35] = Toxicity in ICR mouse assessed as effect on organ index at 30 mg/kg, po administered once daily for 14 consecutive days; assay type: organism-based; details: in vivo; procedure, shortened: as §4
[36] = Toxicity in ICR mouse assessed as effect on blood parameter at 30 mg/kg, po administered once daily for 14 consecutive days; assay type: organism-based; details: in vivo; procedure, shortened: as §4
[37] = Toxicity in db/db mouse assessed as induction of distress signs at 3 to 10 mg/kg, po dosed once weekly for 8 weeks; assay type: organism-based; details: in vivo, 1344 h
[38] = Toxicity in db/db mouse assessed as induction of discomfort signs at 3 to 10 mg/kg, po dosed once weekly for 8 weeks; assay type: organism-based; details: in vivo, 1344 h
[39] = Toxicity in ICR mouse assessed as effect on serum biochemical parameters at 30 mg/kg, po administered once daily for 14 consecutive days; assay type: organism-based; details: in vivo; procedure, shortened: as §4
Mus musculus [40] = experiment: Anti-diabetic activity in mouse assessed as inhibition of DPP4 in plasma at 3 mg/kg, po administered as single dose pretreated for 60 mins followed by glucose challenge and measured over 168 hrs post dose
Mus musculus [41] = experiment: Anti-diabetic activity in 6 hrs-fasted db/db mouse assessed as reduction in blood glucose AUC (0 to 120 mins) at 10 mg/kg, po pretre at ed for 60 mins followed by glucose challenge and measured after 120 mins post glucose challenge by OGTT rel at ive to control
Mus musculus [42] = experiment: Anti-diabetic activity in 6 h-fasted db/db mouse assessed as inhibition of DPP4 in plasma at 10 mg/kg, po administered as single dose pretreated for 60 mins followed by glucose challenge and measured after 120 mins post glucose challenge by OGTT; assay type: functional, organism-based
Mus musculus [43] = experiment: Anti-diabetic activity in db/db mouse assessed as increase in glucose-induced insulin secretion at 10 mg/kg, po dosed once weekly for 8 weeks pretreated for 60 mins followed by glucose challenge and measured after 120 mins post glucose challenge by OGTT relative to control; assay type: functional
Mus musculus [44] = experiment: Anti-diabetic activity in 8 hrs-fasted ICR mouse assessed as increase in GLP1 levels at 1 mg/kg, po pretreated for 60 mins followed by glucose challenge and measured 5 to 10 mins post glucose challenge by OGTT relative to control; assay type: functional; procedure, shortened: as §3
Mus musculus [45] = experiment: Anti-diabetic activity in 8 hrs-fasted ICR mouse assessed as increase in insulin levels at 1 mg/kg, po pretreated for 60 mins followed by glucose challenge by OGTT; assay type: functional, organism-based; procedure, shortened: as §3

Chain of Voltage-gated inwardly rectifying potassium channel KCNH2 (Q12809 whole entry): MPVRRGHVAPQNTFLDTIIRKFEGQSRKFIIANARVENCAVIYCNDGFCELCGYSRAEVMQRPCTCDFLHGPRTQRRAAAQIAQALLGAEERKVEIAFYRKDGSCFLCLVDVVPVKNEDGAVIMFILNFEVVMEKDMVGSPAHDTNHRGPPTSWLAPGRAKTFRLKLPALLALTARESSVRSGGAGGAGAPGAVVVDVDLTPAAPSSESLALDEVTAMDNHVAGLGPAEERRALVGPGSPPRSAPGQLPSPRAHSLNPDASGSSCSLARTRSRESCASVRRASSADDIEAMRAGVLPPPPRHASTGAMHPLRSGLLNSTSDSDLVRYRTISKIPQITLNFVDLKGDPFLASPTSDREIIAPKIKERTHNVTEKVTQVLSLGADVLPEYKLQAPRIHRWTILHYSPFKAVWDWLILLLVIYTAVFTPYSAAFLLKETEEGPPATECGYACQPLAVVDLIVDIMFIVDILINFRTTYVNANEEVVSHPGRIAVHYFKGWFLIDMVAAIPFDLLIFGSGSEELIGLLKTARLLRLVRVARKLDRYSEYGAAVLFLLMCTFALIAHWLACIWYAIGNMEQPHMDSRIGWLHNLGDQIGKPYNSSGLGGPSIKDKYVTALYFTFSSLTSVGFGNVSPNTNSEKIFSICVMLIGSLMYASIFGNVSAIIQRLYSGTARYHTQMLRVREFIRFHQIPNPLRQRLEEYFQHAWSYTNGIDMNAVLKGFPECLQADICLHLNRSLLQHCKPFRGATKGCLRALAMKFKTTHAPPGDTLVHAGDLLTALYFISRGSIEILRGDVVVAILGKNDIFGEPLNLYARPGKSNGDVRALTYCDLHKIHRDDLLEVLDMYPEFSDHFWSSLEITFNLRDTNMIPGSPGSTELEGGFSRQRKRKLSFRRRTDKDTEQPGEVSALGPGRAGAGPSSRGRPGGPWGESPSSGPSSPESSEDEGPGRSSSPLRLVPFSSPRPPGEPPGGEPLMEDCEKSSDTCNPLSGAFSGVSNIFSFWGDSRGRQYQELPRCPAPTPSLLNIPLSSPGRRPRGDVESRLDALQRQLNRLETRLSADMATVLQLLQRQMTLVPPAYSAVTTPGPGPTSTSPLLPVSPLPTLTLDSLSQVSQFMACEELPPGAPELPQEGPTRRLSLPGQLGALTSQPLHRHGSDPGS

COc1cc2c3c(ccc2cc1C#N)O[C@H](c1cc(F)c(F)cc1F)[C@@H](N)C3
half-life [1]: 25.3 h
Tmax [2]: 10.2 h
Cmax [3]: 1.77 µg/mL
C0 (Mus musculus [4]): 1.77337 µg/mL
AUC(0-t) [5]: 82 µg·h/mL
AUC(0-inf) [6]: 85.6 µg·h/mL
MRT inf [7]: 40.7 h
Tmax [8]: 6.67 h
C0 (Rattus norvegicus): 1.38747 µg/mL
Cmax [9]: 1.39 µg/mL
AUC(0-t) [10]: 23.2 µg·h/mL
half-life [11]: 11.9 h
C0 [12]: 2.01 µg/mL
Cmax [13]: 2.01 µg/mL
AUC(0-t) [14]: 11.8 µg·h/mL
AUC(0-inf) [15]: 15.4 µg·h/mL
clearance [16]: 0.066 L/h/kg
MRT inf [17]: 15.9 h
Vd [18]: 2.07 L/kg
Drug uptake [19]: Active
Drug uptake [20]: Active
bioavailability [21]: 98.5%
inhibition in vivo at 3 mg/kg (Mus musculus [22]; 168 h): ≤ 80%
inhibition in vivo at 0.3 mg/kg (Mus musculus [23]): 16.4%
inhibition in vivo at 3 mg/kg (Mus musculus [24]): 27.2%
Activity (Mus musculus [25]): Active
Activity (Mus musculus [26]): 24.7%
Activity (Mus musculus [27]): 33.1%
Activity (Mus musculus [28]): Active
Activity (Mus musculus [29]): 3.56%
Activity [30]: Non-Toxic
IC50 [31]: > 40 µM
Activity [32]: Non-Toxic
Activity [33]: Non-Toxic
Activity [34]: Non-Toxic
Activity [35]: Non-Toxic
Activity [36]: Non-Toxic
Activity [37]: Non-Toxic
Activity [38]: Non-Toxic
Activity [39]: Non-Toxic
inhibition in vivo at 3 mg/kg (Mus musculus [40]): > 80%
inhibition in vivo at 10 mg/kg (Mus musculus [41]): 18.3%

Cn1c(=O)cc(N2CCC[C@@H](N)C2)n(Cc2cc(F)ccc2C#N)c1=O [TRELAGLIPTIN]
inhibition (Mus musculus [42]): Active
Activity (Mus musculus [27]): 16.8%
Activity (Mus musculus [28]): Active
fold change (FC) (Mus musculus [43]): 1.7
Activity (Mus musculus [29]): Active
inhibition in vivo at 10 mg/kg (Mus musculus [41]): 19.3%

CS(=O)(=O)n1cc2c(n1)CN([C@H]1CO[C@H](c3cc(F)ccc3F)[C@@H](N)C1)C2 [OMARIGLIPTIN]
inhibition (Mus musculus [22]): Active
inhibition (Mus musculus [42]): Active
inhibition in vivo at 0.3 mg/kg (Mus musculus [23]): 14.6%
inhibition in vivo at 3 mg/kg (Mus musculus [24]): 22.1%
fold change (FC) (Mus musculus [44]): 1.6 - 1.7
Activity (Mus musculus [45]): Active
Activity (Mus musculus [27]): 26.6%
Activity (Mus musculus [28]): Active
fold change (FC) (Mus musculus [43]): 1.8
Activity (Mus musculus [29]): Active
inhibition in vivo at 10 mg/kg (Mus musculus [41]): 8.3%
